Measurements: ChEMBL document CHEMBL1145069, “Stereospecific synthesis of 5-substituted 2-bisarylthiocyclopentane carboxylic acids as specific matrix metalloproteinase inhibitors” (J Med Chem, 2003)
“And” between values parts separate entries of the source, which are not always exact repeats. Equal entries are not always repeated.

Key:
[1] = target: 72 kDa type IV collagenase (Homo sapiens, UniProt P08253); experiment: Inhibitory activity against matrix metalloprotease-2 (MMP2)
Interstitial collagenase = target: T1, Interstitial collagenase (Homo sapiens, UniProt P03956); experiment: Inhibitory activity against matrix metalloprotease-1 (MMP1)
T1 sequence (P03956 whole entry): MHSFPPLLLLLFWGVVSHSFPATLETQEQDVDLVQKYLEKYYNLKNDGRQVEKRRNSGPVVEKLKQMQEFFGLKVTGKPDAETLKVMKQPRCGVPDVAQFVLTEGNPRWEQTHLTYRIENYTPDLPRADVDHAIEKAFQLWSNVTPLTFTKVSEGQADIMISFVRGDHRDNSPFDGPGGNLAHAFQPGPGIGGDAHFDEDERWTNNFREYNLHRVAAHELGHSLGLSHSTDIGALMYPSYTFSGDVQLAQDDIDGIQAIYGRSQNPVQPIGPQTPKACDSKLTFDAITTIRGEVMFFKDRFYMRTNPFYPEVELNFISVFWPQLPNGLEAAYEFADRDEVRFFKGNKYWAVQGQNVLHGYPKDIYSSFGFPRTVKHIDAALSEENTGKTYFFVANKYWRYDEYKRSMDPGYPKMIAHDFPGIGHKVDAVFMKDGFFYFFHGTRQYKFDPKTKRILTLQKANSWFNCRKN

Collagenase 3 = Collagenase 3 (Homo sapiens, UniProt P45452); experiment: Inhibitory activity against matrix metalloprotease-13 (MMP13)
Stromelysin-1 = Stromelysin-1 (Homo sapiens, UniProt P08254); experiment: Inhibitory activity against matrix metalloprotease-3 (MMP3)
Stromelysin-1, sequence (P08254 whole entry): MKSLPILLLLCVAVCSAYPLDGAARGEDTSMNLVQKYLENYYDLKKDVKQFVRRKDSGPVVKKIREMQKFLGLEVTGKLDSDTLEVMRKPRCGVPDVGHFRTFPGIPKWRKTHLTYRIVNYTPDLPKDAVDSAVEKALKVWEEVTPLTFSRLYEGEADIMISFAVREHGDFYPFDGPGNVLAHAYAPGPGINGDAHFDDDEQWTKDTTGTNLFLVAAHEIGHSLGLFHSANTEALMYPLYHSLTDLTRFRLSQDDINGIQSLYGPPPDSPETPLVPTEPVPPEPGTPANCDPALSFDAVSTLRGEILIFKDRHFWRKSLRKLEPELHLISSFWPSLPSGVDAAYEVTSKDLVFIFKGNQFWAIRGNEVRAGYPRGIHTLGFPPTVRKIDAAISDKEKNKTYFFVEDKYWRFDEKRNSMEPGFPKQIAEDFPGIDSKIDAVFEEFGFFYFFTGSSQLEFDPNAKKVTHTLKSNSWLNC

[2] = target: Matrix metalloproteinase-9 (Homo sapiens, UniProt P14780); experiment: Inhibitory activity against matrix metalloprotease-9 (MMP9)
Matrix metalloproteinase-9, sequence (P14780 whole entry): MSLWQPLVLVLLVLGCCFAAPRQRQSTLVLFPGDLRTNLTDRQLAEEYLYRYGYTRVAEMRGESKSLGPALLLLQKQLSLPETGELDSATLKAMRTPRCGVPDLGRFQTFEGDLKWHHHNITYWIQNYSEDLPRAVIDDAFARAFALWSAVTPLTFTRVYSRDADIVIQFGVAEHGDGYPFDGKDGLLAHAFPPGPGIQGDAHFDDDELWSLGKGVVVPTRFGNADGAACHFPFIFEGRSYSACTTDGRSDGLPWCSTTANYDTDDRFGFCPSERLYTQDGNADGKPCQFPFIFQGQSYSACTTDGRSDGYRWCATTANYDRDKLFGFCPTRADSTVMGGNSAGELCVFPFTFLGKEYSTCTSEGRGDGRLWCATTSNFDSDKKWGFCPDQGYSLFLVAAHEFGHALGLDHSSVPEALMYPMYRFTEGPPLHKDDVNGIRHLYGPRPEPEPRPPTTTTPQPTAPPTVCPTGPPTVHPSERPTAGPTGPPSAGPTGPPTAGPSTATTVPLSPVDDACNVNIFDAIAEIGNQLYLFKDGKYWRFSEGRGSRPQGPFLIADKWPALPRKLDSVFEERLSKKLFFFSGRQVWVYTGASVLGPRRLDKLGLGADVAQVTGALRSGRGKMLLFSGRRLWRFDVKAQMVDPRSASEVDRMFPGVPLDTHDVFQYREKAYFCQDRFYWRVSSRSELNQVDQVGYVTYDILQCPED

Homo sapiens [3] = species on record: Homo sapiens; experiment: In vitro absorption was measured in Caco-2 cell; assay type: ADME
Mus musculus [4] = experiment: Tested for antitumor activity in mice against B16F10 melanoma measured as reduction in number of metastases at 200 mg/kg (ip); assay type: functional
Summary of the method: (§1)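 B16-F10 cells passaged in vitro, then 2×10^5 cells per mouse injected into the tail vein of B6D2F1 mice in PBS with 0.5% foetal calf serum. 7 mice per group. Dosing i.p. or p.o. 1 h before inoculation, then daily for 3 days (four doses). Lungs collected on day 11 and fixed in Bouin's fluid. Metastases per lung (total and ≥1 mm) given as % of control mean.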

Rattus norvegicus = species on record: Rattus norvegicus; experiment: In vitro metabolic stability and first pass metabolism was evaluated in rat hepatic microsomes; assay type: ADME, Liver
Mus musculus [5] = experiment: Tested for antitumor activity in mice against B16F10 melanoma measured as reduction in number of metastases at 100 mg/kg (ip); assay type: functional; summary of the method: as §1
Homo sapiens [6] = species on record: Homo sapiens; experiment: In vitro metabolic stability and first pass metabolism was evaluated in human hepatic microsomes; assay type: ADME, Liver
[7] = In vivo half life in mice after 5 mg/kg (iv) administration; assay type: ADME, organism-based; set-up: dose 5 mg/kg; settings: mouse
[8] = Bioavailability in mouse (dose 50 mg/kg i.p.); assay type: ADME, organism-based; settings: in vivo, ip
[9] = In vivo half life in mice after 50 mg/kg (po) administration; assay type: ADME, organism-based; set-up: dose 50 mg/kg; settings: mouse
[10] = In vivo maximum plasma concentration was determined in mice after 50 mg/kg (ip) administration; assay type: ADME, organism-based; set-up: route intraperitoneal, dose 50 mg/kg; settings: mouse
[11] = In vivo half life in mice after 50 mg/kg (ip) administration; assay type: ADME, organism-based; set-up: dose 50 mg/kg; settings: mouse
[12] = In vivo maximum plasma concentration was determined in mice after 5 mg/kg (iv) administration; assay type: ADME, organism-based; set-up: route intravenous, dose 5 mg/kg; settings: mouse
Mus musculus [13] = experiment: Tested for antitumor activity in mice against B16F10 melanoma measured as reduction in number of metastases at 100 mg/kg (po); assay type: functional; summary of the method: as §1
[14] = Bioavailability in mouse (dose 50 mg/kg p.o.); assay type: ADME, organism-based; settings: in vivo, po
Mus musculus [15] = experiment: Tested for antitumor activity in mice against B16F10 melanoma measured as reduction in number of metastases at 200 mg/kg (po); assay type: functional; summary of the method: as §1
[16] = In vivo maximum plasma concentration was determined in mice after 50 mg/kg (po) administration; assay type: ADME, organism-based; set-up: route oral, dose 50 mg/kg; settings: mouse
Mus musculus [17] = experiment: Tested for antitumor activity in mice against B16F10 melanoma measured as reduction in number of metastases at 25 mg/kg (ip); assay type: functional; summary of the method: as §1
Mus musculus [18] = experiment: Tested for antitumor activity in mice against B16F10 melanoma measured as reduction in number of metastases at 50 mg/kg (ip); assay type: functional; summary of the method: as §1
[19] = Bioavailability determined; assay type: ADME, organism-based; settings: eutheria, in vivo

72 kDa type IV collagenase, sequence (P08253 whole entry): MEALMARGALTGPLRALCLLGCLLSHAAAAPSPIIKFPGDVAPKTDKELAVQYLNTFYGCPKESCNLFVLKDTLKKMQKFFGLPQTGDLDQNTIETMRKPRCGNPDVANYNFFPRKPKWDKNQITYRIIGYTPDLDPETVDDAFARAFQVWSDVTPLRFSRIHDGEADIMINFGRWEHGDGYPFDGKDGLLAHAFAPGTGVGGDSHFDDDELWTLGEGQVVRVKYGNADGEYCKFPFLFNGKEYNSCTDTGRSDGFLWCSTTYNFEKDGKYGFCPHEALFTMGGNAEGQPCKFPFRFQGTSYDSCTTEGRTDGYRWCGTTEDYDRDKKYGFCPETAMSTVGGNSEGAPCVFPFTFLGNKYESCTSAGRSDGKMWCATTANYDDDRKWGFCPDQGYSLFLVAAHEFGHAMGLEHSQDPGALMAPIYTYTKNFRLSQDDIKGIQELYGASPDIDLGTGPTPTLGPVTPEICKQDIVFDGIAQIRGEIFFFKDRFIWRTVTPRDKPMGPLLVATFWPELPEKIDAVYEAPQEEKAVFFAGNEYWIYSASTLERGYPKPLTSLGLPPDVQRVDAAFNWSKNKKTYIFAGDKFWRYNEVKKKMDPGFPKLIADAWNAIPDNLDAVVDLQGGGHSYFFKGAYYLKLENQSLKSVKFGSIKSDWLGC

IC50 [1]	IC50 (Interstitial collagenase)	IC50 (Collagenase 3)	IC50 (Stromelysin-1)	IC50 [2]	Structure (SMILES)	also measured
> 8000 nM	> 100000 nM	> 100000 nM	> 100000 nM	> 6000 nM	O=C(O)[C@H]1[C@H](Cn2nnc3ccccc3c2=O)CC[C@@H]1Sc1ccc(-c2nccs2)cc1	–
76 nM	5400 nM	808 nM	64 nM	39 nM	O=C(O)[C@H]1[C@H](CN2C(=O)c3ccccc3C2=O)CC[C@@H]1S(=O)(=O)CCc1ccc(-c2ccc(Cl)cc2)cc1	Absorption (Homo sapiens [3]): 92%; No. of metastases (Mus musculus [4]): 109; MF (Rattus norvegicus): 58%; No. of metastases (Mus musculus [5]): 78; MF (Homo sapiens [6]): 91%
743 nM	67000 nM	1.9 nM	5200 nM	3000 nM	O=C(O)[C@@H]1[C@@H](Cn2nnc3ccccc3c2=O)CC[C@H]1Sc1ccc(-c2ccc(Cl)cc2)cc1	–
62 nM	6000 nM	248 nM	60 nM	26 nM	O=C(O)[C@H]1[C@H](CN2C(=O)c3ccccc3C2=O)CC[C@@H]1SCCc1ccc(-c2ccc(F)cc2)cc1	Absorption (Homo sapiens [3]): 90%; half-life [7]: 3.5 h; No. of metastases (Mus musculus [4]): 24.5; bioavailability [8]: 100%; MF (Rattus norvegicus): 55%; half-life [9]: 4 h; No. of metastases (Mus musculus [5]): 32.5; Cmax [10]: 130 µg/mL; half-life [11]: 4 h; Cmax [12]: 40 µg/mL; MF (Homo sapiens [6]): 62%; No. of metastases (Mus musculus [13]): 72; bioavailability [14]: 93%; No. of metastases (Mus musculus [15]): 68; Cmax [16]: 107 µg/mL
13 nM	> 10000 nM	11 nM	5 nM	24 nM	N#Cc1ccc(-c2ccc(S[C@H]3CC[C@@H](Cn4nnc5ccccc5c4=O)[C@@H]3C(=O)O)cc2)cc1	–
154 nM	–	–	–	58 nM	CN1C(=O)N(C[C@H](C(=O)NO)[C@@H](CC2CCCC2)C(=O)N2CCCCC2)C(=O)C1(C)C	–
76 nM	–	296 nM	316 nM	47 nM	O=C(O)[C@H]1[C@H](CN2C(=O)c3ccccc3C2=O)CC[C@@H]1S(=O)(=O)CCc1ccc(-c2ccc(F)cc2)cc1	–
–	> 100000 nM and 12000 nM	–	–	–	O=C(O)[C@H]1[C@H](Cn2nnc3ccccc3c2=O)CC[C@@H]1Sc1ccc(-c2ccc(Cl)cc2)cc1	No. of metastases (Mus musculus [17]): 45; Absorption (Homo sapiens [3]): 95%; half-life [7]: 3.4 h; bioavailability [8]: 100%; No. of metastases (Mus musculus [18]): 39; MF (Rattus norvegicus): 74%; half-life [9]: 3 h; No. of metastases (Mus musculus [5]): 30; Cmax [10]: 203 µg/mL; half-life [11]: 4 h; Cmax [12]: 40 µg/mL; MF (Homo sapiens [6]): 100%; No. of metastases (Mus musculus [13]): 70; bioavailability [14]: 69%; No. of metastases (Mus musculus [15]): 74.5; Cmax [16]: 93 µg/mL
46 nM	45000 nM	162 nM	26 nM	12 nM	O=C(O)[C@H]1[C@H](CN2C(=O)c3ccccc3C2=O)CC[C@@H]1SCCc1ccc(-c2ccccc2)cc1	–
5 nM	> 10000 nM	13 nM	21 nM	4 nM	CSc1ccc(-c2ccc(S[C@H]3CC[C@@H](Cn4nnc5ccccc5c4=O)[C@@H]3C(=O)O)cc2)cc1	–
829 nM	> 1000 nM	417 nM	8000 nM	661 nM	O=C(O)[C@H]1[C@H](Cn2nnc3ccccc3c2=O)CC[C@@H]1Sc1ccc(-c2nc3ccccc3s2)cc1	–
130 nM	6600 nM	682 nM	21 nM	642 nM	O=C(O)[C@H]1[C@H](CN2NNc3nc[nH]c3C2=O)CC[C@@H]1Sc1ccc(-c2ccc(Cl)cc2)cc1	–
14 nM	63000 nM	195 nM	305 nM	16 nM	CSc1ccc(-c2ccc(S[C@H]3CC[C@@H](Cn4c(=O)nc5ccccn5c4=O)[C@@H]3C(=O)O)cc2)cc1	–
> 100000 nM	> 100000 nM	> 100000 nM	> 100000 nM	> 100000 nM	O=C(O)[C@H]1[C@H](Cn2nnc3ccccc3c2=O)CC[C@@H]1Sc1ccc(-c2c[nH]nn2)cc1	–
73 nM	50000 nM	129 nM	45 nM	13 nM	O=C(O)[C@H]1[C@H](CN2C(=O)c3ccccc3C2=O)CC[C@@H]1SCCc1ccc(-c2ccc(Cl)cc2)cc1	Absorption (Homo sapiens [3]): 94%; No. of metastases (Mus musculus [4]): 43; MF (Rattus norvegicus): 43%; No. of metastases (Mus musculus [5]): 96; MF (Homo sapiens [6]): 61%; No. of metastases (Mus musculus [13]): 69; No. of metastases (Mus musculus [15]): 64.5
106 nM	> 70000 nM	391 nM	62 nM	24 nM	O=C(O)[C@H]1[C@H](Cn2nnc3ccccc3c2=O)CC[C@@H]1SCCc1ccc(-c2ccc(Cl)cc2)cc1	Absorption (Homo sapiens [3]): 91%; No. of metastases (Mus musculus [4]): 31; MF (Rattus norvegicus): 76%; No. of metastases (Mus musculus [5]): 51; MF (Homo sapiens [6]): 63%; No. of metastases (Mus musculus [13]): 65; No. of metastases (Mus musculus [15]): 80
20 nM	> 1000 nM	31 nM	103 nM	31 nM	N#Cc1ccc(-c2ccc(S[C@H]3CC[C@@H](Cn4c(=O)nc5ccccn5c4=O)[C@@H]3C(=O)O)cc2)cc1	–

Structure (SMILES)	IC50 [1]	IC50 (Interstitial collagenase)	IC50 (Collagenase 3)	IC50 (Stromelysin-1)	IC50 [2]	also measured
O=C(O)[C@H]1[C@H](Cn2nnc3ccccc3c2=O)CC[C@@H]1S(=O)(=O)c1ccc(-c2ccc(Cl)cc2)cc1	83 nM	> 100000 nM	1.8 nM	694 nM	512 nM	–
O=C(O)[C@H]1[C@H](Cn2nc3n(c2=O)CCCCC3)CC[C@@H]1Sc1ccc(-c2ccc(Cl)cc2)cc1	1700 nM	> 10000 nM	5.1 nM	18000 nM	3800 nM	–
O=C(O)[C@H]1[C@H](CN2C(=O)c3ccccc3C2=O)CC[C@@H]1Sc1ccc(-c2ccccc2)cc1	24 nM	93 nM	66 nM	278 nM	76 nM	–
O=C(O)[C@H]1[C@H](CN2C(=O)c3ccccc3C2=O)CC[C@@H]1SCc1ccc(-c2ccccc2)cc1	2800 nM	> 100000 nM	15 nM	3000 nM	3800 nM	–
CC1(C)NC(=O)N(C[C@@H]2CC[C@H](Sc3ccc(-c4ccc(Cl)cc4)cc3)[C@H]2C(=O)O)C1=O	572 nM	70000 nM	3.1 nM	9400 nM	3300 nM	–
O=C(NO)C(CCn1nnc2ccccc2c1=O)CSc1ccc(-c2ccc(Cl)cc2)cc1 (stereo not drawn)	0.06 nM	> 10000 nM	1.2 nM	10 nM	0.5 nM	bioavailability [19]: < 30%
O=C(O)[C@H]1[C@H](CN2C(=O)c3ccccc3S2(=O)=O)CC[C@@H]1Sc1ccc(-c2ccc(Cl)cc2)cc1	13 nM	2100 nM	80 nM	474 nM	35 nM	–
O=C(O)[C@H]1[C@H](Cn2nnc3ccccc3c2=O)CC[C@@H]1Sc1ccc(-c2ccncc2)cc1	176 nM	> 36000 nM	275 nM	1200 nM	341 nM	–
O=C(O)[C@H]1[C@H](Cn2nnc3ccccc3c2=O)CC[C@@H]1S(=O)(=O)CCc1ccc(-c2ccc(Cl)cc2)cc1	383 nM	> 100000 nM	2.8 nM	253 nM	132 nM	–
O=C(O)[C@H]1[C@H](Cn2c(=O)nc3ccccn3c2=O)CC[C@@H]1Sc1ccc(-c2ccc(Cl)cc2)cc1	9 nM	> 10000 nM	27 nM	134 nM	30 nM	–
O=C(O)[C@H]1[C@H](Cn2nc3ccccn3c2=O)CC[C@@H]1Sc1ccc(-c2ccc(Cl)cc2)cc1	25 nM	10000 nM	32 nM	184 nM	37 nM	–
O=C(O)[C@H]1[C@H](CN2NNc3ccsc3C2=O)CC[C@@H]1Sc1ccc(-c2ccc(Cl)cc2)cc1	20 nM	4400 nM	133 nM	216 nM	62 nM	–
